Data from ChEMBL document CHEMBL4020760, “Discovery of a Small Molecule Probe That Post-Translationally Stabilizes the Survival Motor Neuron Protein for the Treatment of Spinal Muscular Atrophy” (J Med Chem, 2017).
Converted amounts (≈) assume the structure as drawn. The source made the active and inactive calls. The calls are words filed in the database; no cut-off is given here.

Tests used:
[1] = Fraction unbound in human plasma; type: ADME, cell-free
Summary of the method: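 Plasma protein binding measured in mouse and human plasma and expressed as percent free.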

[2] = Aqueous solubility of the compound at pH 7.4; type: physicochemical; settings: aqueous solution
Summary of the method: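 Kinetic solubility measured in aqueous medium at pH 7.4.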

[3] = molecular target: Survival motor neuron protein (Homo sapiens) (UniProt Q16637); assay: Stabilization of SMN protein in 3813T fibroblasts derived from human SMA patient assessed as increase in SMN protein level at 2 uM after 48 hrs by SDS-PAGE and immunoblot
Summary of the method: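 hTERT-immortalized SMA patient 3813T fibroblasts seeded at 6000/well, next day dosed for 48 h at indicated concentrations, 0.1% DMSO. Lysed in boiling buffer (150 mM NaCl, 10 mM Tris pH 8.0, 2% SDS), run on 10% SDS-PAGE, SMN immunoblotted, normalized to tubulin or actin as fold over DMSO; one-way ANOVA with Dunnett.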

Plasma [4] = assay: Cmax in mouse plasma at 20 mg/kg, ip; type: ADME, organism-based; design: dose 20 mg/kg, route intraperitoneal; settings: in vivo
Plasma [5] = assay: AUC (0 to 24 hrs) in mouse plasma at 20 mg/kg, ip; type: ADME, organism-based; design: dose 20 mg/kg, time < 24 hr, route intraperitoneal; settings: in vivo
Plasma [6] = assay: AUC (0 to 24 hrs) in mouse plasma at 20 mg/kg, po; type: ADME, organism-based; design: dose 20 mg/kg, time < 24 hr, route oral; settings: in vivo
[7] = AUC (0 to 24 hrs) in mouse brain at 20 mg/kg, po; type: ADME, organism-based; design: time < 24 hr, dose 20 mg/kg, route oral
Plasma [8] = assay: Tmax in mouse plasma at 20 mg/kg, po; type: ADME, organism-based; settings: in vivo
Brain [9] = assay: Tmax in mouse brain at 20 mg/kg, po; type: ADME, organism-based; settings: in vivo
Plasma [10] = assay: Half life in mouse plasma at 20 mg/kg, ip; type: ADME, organism-based; settings: in vivo
Brain [11] = assay: Half life in mouse brain at 20 mg/kg, po; type: ADME, organism-based; settings: in vivo
HEK293 [12] = assay: Effect on basal level of polyubiquitinated protein in HEK293 cells at 1 and 10 uM incubated for 2 hrs by SDS-PAGE analysis; type: cell-based; settings: human, hek293, 2 h
Summary of the method: (§1)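 HEK293 cells pretreated 2 h with test compound or MG-132 (1 and 10 μM), then DMSO or cycloheximide (10 μM) added and incubated a further 6 h; final DMSO 0.2%. Lysates run on 4–15% gradient SDS-PAGE; anti-ubiquitin blot for polyubiquitinated proteins, tubulin as loading control.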

SH-SY5Y = assay: Cytotoxicity against human SH-SY5Y cells assessed as reduction in cell viability at 100 times EC50 concentration after 48 hrs by CellTiter 96 AQueous one solution cell proliferation assay; type: cell-based
Summary of the method: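 SH-SY5Y cells seeded at 10,000/well, next day treated with graded compound doses in duplicate for 48 h, 0.2% DMSO constant; CellTiter 96 AQueous One reagent added for the last 4 h; cycloheximide 200 ng/mL as toxicity control.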

HEK293 [13] = assay: Effect on luciferase expression in human HEK293 cells expressing SV40 promoter at 10 to 30 uM after 24 hrs by luciferase reporter gene assay; type: ADME, cell-based; settings: hek293, 24 h
[14] = molecular target: Survival motor neuron protein (Homo sapiens) (UniProt Q16637); assay: Stabilization of human SMN protein expressed in HEK293 cells at 10 to 30 uM after 24 hrs by luciferase reporter gene assay; type: cell-based
Summary of the method: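 SMN2-luc reporter cells seeded at 25,000/well overnight, then treated 24 h with six doses (3-fold serial dilutions, top final 10 or 30 μM), 0.1% DMSO. Firefly and Renilla luciferase read by dual-luciferase assay, normalized to DMSO as percent; EC50 and maximal activation from curves. Mean ± SEM, ≥3 trials.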

HEK293 [15] = assay: Effect on cycloheximide-induced reduction in basal level of polyubiquitinated protein level in HEK293 cells at 1 uM pretreated for 2 hrs followed by cycloheximide addition measured after 6 hrs by SDS-PAGE analysis; type: functional, cell-based; settings: Homo sapiens; summary of the method: as §1
Oryctolagus cuniculus = organism: Oryctolagus cuniculus; assay: Effect on proteasome in rabbit reticulocyte lysates assessed as MBP-HPV-16 E6-mediated p53 degradation at 10 and 30 uM incubated for 30 mins prior to MBP-E6 addition by Western blot analysis
Summary of the method: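 Purified p53 and MBP-HPV16 E6. E6 (0.1 μM) or buffer then added for 2 h at 25 °C, stopped at 75 °C. p53 read by 10% SDS-PAGE/Western (PAb1801).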

CYP2A6 = molecular target: T1, CYP2A6 (Homo sapiens, UniProt P11509); assay: Inhibition of CYP2A6 (unknown origin) at 10 uM; type: ADME
T1 sequence (P11509 whole entry): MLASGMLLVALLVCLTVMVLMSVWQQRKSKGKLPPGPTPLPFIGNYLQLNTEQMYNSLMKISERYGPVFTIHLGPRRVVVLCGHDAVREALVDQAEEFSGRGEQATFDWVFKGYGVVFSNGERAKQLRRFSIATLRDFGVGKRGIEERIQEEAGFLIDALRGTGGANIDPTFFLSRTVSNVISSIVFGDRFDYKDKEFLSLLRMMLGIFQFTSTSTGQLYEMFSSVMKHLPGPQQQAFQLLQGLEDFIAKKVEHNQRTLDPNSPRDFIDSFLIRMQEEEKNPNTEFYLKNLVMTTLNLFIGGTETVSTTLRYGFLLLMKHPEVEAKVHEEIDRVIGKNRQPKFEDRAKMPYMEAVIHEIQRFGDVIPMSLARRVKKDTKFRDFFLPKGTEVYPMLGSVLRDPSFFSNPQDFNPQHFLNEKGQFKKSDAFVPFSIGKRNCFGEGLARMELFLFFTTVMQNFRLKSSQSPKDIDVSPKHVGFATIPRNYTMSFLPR

CYP3A4 = CYP3A4 (Homo sapiens, UniProt P08684); assay: Inhibition of CYP3A4 (unknown origin) at 10 uM; type: ADME
[16] = molecular target: Voltage-gated inwardly rectifying potassium channel KCNH2 (Homo sapiens, UniProt Q12809); assay: Inhibition of human ERG at 10 uM
Lampyridae = assay: Effect on firefly recombinant luciferase protein
Summary of the method: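 Compound diluted in complete DMEM and incubated with recombinant firefly luciferase (1:10 000 in passive lysis buffer, 1 mg/mL BSA); activity read with SteadyLite reagent.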

[17] = molecular target: Survival motor neuron protein (Homo sapiens) (UniProt Q16637); assay: Stabilization of human SMN protein expressed in HEK293 cells expressing SMN2 promoter assessed as additive effect on SMN stabilization in presence of 0.1: 0.1 to 10:10 ratio of LDN-75654 to compound after 24 hrs by luciferase reporter gene assay; type: cell-based
Summary of the method: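 SMN2 reporter cells exposed 24 h to the two compounds alone or combined at constant ratio, DMSO held at 0.2%, and SMN-luc read. Theoretical additive effect taken as the sum of the single-agent activities.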

Renilla = assay: Effect on renilla recombinant luciferase protein expressed in HEK293 cells at 10 uM after 24 hrs in presence of 10 uM cycloheximide by renilla luciferase reporter gene assay; type: cell-based
Summary of the method: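 SMN2-luc reporter cells given cycloheximide (10 μM) together with compound (10 μM) or DMSO. Lysed at set time points; SMN-luc and Renilla-luc activities measured.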

[18] = molecular target: Survival motor neuron protein (Homo sapiens) (UniProt Q16637); assay: Stabilization of SMN protein in 3813T fibroblasts derived from human SMA patient assessed as increase in SMN protein level after 48 hrs by SDS-PAGE and immunoblot
[19] = molecular target: Survival motor neuron protein (Homo sapiens) (UniProt Q16637); assay: Stabilization of SMN protein in 3813T fibroblasts derived from human SMA patient assessed as increase in SMN protein level at 2 uM after 48 hrs by SDS-PAGE and immunoblot

Survival motor neuron protein (Homo sapiens), sequence (Q16637 whole entry): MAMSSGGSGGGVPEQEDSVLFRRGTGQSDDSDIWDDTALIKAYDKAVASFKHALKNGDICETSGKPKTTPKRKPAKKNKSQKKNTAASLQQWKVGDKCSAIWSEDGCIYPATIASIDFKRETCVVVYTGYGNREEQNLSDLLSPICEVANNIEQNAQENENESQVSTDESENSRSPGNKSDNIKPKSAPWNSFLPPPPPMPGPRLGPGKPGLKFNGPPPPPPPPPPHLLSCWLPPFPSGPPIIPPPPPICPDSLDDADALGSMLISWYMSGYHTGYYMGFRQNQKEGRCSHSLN
Voltage-gated inwardly rectifying potassium channel KCNH2, sequence (Q12809 whole entry): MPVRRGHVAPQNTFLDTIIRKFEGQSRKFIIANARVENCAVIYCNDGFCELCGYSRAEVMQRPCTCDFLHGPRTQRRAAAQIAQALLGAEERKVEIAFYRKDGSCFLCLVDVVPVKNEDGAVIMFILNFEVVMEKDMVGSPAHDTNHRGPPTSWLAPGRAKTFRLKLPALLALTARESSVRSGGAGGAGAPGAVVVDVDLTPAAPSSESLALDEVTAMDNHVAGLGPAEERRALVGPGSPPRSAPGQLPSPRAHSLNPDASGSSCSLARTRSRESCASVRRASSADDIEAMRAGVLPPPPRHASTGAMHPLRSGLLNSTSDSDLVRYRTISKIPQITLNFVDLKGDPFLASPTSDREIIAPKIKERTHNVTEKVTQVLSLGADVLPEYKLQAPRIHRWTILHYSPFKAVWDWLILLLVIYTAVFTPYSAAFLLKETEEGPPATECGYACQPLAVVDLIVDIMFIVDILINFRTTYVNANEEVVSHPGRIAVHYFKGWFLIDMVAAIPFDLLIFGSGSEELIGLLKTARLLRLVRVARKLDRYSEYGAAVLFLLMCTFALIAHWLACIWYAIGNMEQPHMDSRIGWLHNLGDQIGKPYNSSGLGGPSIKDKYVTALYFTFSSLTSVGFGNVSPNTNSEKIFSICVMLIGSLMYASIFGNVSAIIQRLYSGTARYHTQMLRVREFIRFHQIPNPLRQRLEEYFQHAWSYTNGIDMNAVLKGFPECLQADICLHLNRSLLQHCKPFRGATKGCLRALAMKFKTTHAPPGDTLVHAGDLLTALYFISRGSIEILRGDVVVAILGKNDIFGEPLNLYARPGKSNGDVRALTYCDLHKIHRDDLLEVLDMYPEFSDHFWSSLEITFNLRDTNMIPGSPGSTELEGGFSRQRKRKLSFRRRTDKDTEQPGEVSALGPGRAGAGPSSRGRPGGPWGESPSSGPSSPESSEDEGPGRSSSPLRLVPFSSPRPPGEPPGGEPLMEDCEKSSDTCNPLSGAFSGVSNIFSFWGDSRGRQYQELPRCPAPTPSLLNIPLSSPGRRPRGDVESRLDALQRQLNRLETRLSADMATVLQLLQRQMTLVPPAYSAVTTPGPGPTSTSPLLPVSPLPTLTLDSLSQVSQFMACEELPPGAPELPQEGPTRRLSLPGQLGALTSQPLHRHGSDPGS
CYP3A4, sequence (P08684 whole entry): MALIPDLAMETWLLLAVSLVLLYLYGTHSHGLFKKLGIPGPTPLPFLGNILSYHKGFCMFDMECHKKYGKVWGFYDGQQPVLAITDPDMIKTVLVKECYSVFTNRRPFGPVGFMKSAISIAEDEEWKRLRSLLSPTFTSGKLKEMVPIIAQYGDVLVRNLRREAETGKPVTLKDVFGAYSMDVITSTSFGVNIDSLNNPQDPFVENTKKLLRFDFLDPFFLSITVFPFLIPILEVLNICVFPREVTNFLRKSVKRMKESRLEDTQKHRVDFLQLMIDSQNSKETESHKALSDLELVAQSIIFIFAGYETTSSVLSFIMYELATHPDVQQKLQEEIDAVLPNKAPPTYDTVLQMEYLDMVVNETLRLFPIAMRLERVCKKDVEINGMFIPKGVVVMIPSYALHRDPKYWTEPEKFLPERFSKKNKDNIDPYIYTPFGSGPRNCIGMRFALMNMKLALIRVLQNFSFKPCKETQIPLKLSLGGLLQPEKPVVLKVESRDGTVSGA

O=C(Nc1ncc(C2(O)CCC2)s1)c1ccc(F)c(Cl)c1
fraction unbound [1]: 0.035
solubility kinetic [2]: 31 µM (≈ 10.1 µg/mL)
fold change (FC) [3]: 2
Cmax (Plasma [4]): 7660 ng/mL
AUC (Plasma [5]): 34291 ng·h/mL
AUC (Plasma [6]): 1641 ng·h/mL
AUC(0-t) at 24 h [7]: 2220 ng·h/mL
Tmax (Plasma [8]): 0.5 h
Tmax (Brain [9]): 0.5 h
t1/2 (Plasma [10]): 2.2 h
t1/2 (Brain [11]): 2.8 h
Activity (HEK293 [12]): Non-Toxic
Activity (SH-SY5Y): Non-Toxic
Activity (HEK293 [13]): Non-Toxic
Activity [14]: Active
Activity (HEK293 [15]): inactive
Activity (Oryctolagus cuniculus): inactive
inhibition at 10 µM (CYP2A6): < 50%
inhibition at 10 µM (CYP3A4): < 50%
inhibition (INH) [16]: Not Active
Activity (Lampyridae): inactive
Activity [17]: inactive
Activity (Renilla): inactive
Activity [18]: Dose-dependent effect
fold change (FC) [19]: 2
